The target of data set [1] is T1, Orexin/Hypocretin receptor type 1 (Homo sapiens, UniProt O43613).
T1 sequence (O43613 whole entry): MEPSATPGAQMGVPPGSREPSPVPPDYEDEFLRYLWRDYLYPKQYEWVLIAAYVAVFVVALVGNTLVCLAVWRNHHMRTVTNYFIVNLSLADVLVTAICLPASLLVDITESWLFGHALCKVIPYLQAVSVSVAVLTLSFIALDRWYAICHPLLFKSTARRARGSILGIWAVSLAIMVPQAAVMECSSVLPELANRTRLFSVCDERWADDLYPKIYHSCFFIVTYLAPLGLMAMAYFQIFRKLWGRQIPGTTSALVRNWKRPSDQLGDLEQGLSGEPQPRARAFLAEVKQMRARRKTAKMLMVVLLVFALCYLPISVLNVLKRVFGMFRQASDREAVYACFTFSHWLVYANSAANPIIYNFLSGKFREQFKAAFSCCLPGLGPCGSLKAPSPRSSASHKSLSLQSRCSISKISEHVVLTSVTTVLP
As to the kind of experiment: Inhibition of human OX1 receptor expressed in CHO cells assessed as […] calcium mobilization by FLIPR assay. The class given is functional, cell-based. In a few lines:
(§1)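 CHO cells expressing human OX1 or OX2 receptor, loaded with fluo-3 AM at 37 °C in 5% CO2, then washed. Antagonist added at varying concentrations before orexin A; intracellular Ca2+ rise read as fluorescence change by FLIPR. IC50 taken as concentration inhibiting 50% of agonist response.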
In general terms: A change in cytosolic calcium serves as a functional read-out for many receptors and channels.

In another data set the target is T2, Orexin receptor type 2 (Homo sapiens, UniProt O43614).
T2 sequence (O43614 whole entry): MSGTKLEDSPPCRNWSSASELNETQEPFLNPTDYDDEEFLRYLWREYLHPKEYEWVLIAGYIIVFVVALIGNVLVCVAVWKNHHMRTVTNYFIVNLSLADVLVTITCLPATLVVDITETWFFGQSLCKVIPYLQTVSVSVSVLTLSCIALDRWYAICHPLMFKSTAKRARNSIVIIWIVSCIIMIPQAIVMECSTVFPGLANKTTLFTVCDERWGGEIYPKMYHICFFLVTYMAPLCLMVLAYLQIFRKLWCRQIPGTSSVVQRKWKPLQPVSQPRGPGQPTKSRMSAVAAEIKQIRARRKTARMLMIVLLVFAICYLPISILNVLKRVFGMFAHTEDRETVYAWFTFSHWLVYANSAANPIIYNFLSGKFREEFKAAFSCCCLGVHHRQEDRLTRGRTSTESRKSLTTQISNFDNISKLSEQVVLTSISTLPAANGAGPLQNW
Briefly: Inhibition of human OX2 receptor expressed in CHO cells assessed as […] calcium mobilization by FLIPR assay. The class given is functional, cell-based. In a few lines:
as §1

Data set [2] is described as follows: Half life in Wistar rat at 1 mg/kg, iv. The class given is ADME, organism-based. Further details: dose 1 mg/kg, route intravenous. The note with it: in vivo. The procedure, abridged: (§2)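 Male Wistar rats on 12-h light/dark cycle; single iv dose 1 mg/kg in 5%/95% (v/v) DMSO : 30/70 hydroxypropyl-β-cyclodextrin/sterile water; one or two animals. Serial blood drawn into Na-EDTA tubes at various time-points, centrifuged to plasma; parameters (clearance mL/min kg, Vss L/kg) derived from plasma concentration–time profiles.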

A short description of data set [3]: AUC in Wistar rat at 1 mg/kg, iv. The class given is ADME, organism-based. Further details: dose 1 mg/kg, route intravenous. The note with it: plasma. The procedure, abridged: as §2
Data set [4] can be described thus: Clearance in Wistar rat plasma at 1 mg/kg, iv. The class given is ADME, organism-based. Further details: dose 1 mg/kg, route intravenous. The procedure, abridged: as §2
The nature of data set [5]: Volume of distribution at steady state in Wistar rat at 1 mg/kg, iv. The class given is ADME, organism-based. On the set-up: dose 1 mg/kg, route intravenous. The note with it: in vivo, read-out: Vdss. In a few lines:
as §2

Data set [6] is described as follows: Cmax in Wistar rat at 10 mg/kg, po. The class given is ADME, organism-based. Further details: dose 10 mg/kg, route oral. The note with it: in vivo. The procedure, abridged: (§3)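 Oral dosing of male Wistar rats at 10 mg/kg formulated in 100% PEG-400, three animals. Serial blood collected into Na-EDTA at various times, spun to plasma. Cmax (ng/mL), Tmax (h), AUC (ng h/mL) from plasma concentration–time curve; F as percent of dose.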

A short description of data set [7]: AUC in Wistar rat at 10 mg/kg, po. The class given is ADME, organism-based. On the set-up: dose 10 mg/kg, route oral. Conditions: plasma. In a few lines:
as §3

Data set [8] can be described thus: Tmax in Wistar rat at 10 mg/kg, po. The class given is ADME, organism-based. On the set-up: dose 10 mg/kg, route oral. Conditions: in vivo. The procedure, abridged:
as §3

Data set [9] in a line: Oral bioavailability in Wistar rat at 10 mg/kg. The class given is ADME, organism-based. Conditions: in vivo. In a few lines: as §3
The subject of data set [10] is Rattus norvegicus. As to the kind of experiment: Effect on behavioral activity in po dosed Wistar rat assessed as change in time spent on non-rapid eye movement sleep in dark. The class given is functional, organism-based. The procedure, abridged:
(§4)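 Freely moving adult male Wistar rats with radiotelemetric probes recording EEG, EMG, locomotor activity and body temperature in home cage; oral dosing in 100% PEG-400 at start of dark phase (100, 300 mg/kg). Home cage activity, active wake, non-REM and REM time integrated over 12-h night. Groups of 7–8, crossover, ≥4-day washout; mean ± SEM, one-way ANOVA with Bonferroni post hoc.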

Data set [11] concerns Rattus norvegicus. As to the kind of experiment: Effect on behavioral activity in po dosed Wistar rat assessed as change in time spent on rapid eye movement sleep in dark. The class given is functional, organism-based. The procedure, abridged:
as §4

Data set [12] concerns Rattus norvegicus. Briefly: Effect on behavioral activity in po dosed Wistar rat assessed as change in time spent active wake in dark. The class given is functional, organism-based. The procedure, abridged: as §4
Data set [13] deals with Rattus norvegicus. Briefly: Effect on behavioral activity in po dosed Wistar rat assessed as decrease in home cage activity in dark. The class given is functional, organism-based. The procedure, abridged:
as §4

Data set [14] relates to Rattus norvegicus. Briefly: Effect on behavioral activity in po dosed Wistar rat assessed as increase in time spent on non-rapid eye movement sleep after 12 hrs in dark. The class given is functional, organism-based. In a few lines:
as §4

The test system of data set [15] is Rattus norvegicus. Briefly: Effect on behavioral activity in po dosed Wistar rat assessed as increase in time spent on rapid eye movement sleep after 12 hrs in dark. The class given is functional, organism-based. In a few lines: as §4
In data set [16] the test system is Rattus norvegicus. Briefly: Drug level in Wistar rat brain at 100 mg/kg, po. On the set-up: dose 100 mg/kg, route oral. The class given is ADME, organism-based. Conditions: in vivo. The procedure, abridged:
(§5)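 Male Wistar rats given 100 mg/kg po; plasma, CSF and brain sampled 1 and 3 h post-dose from same animal (±5 min). Blood from vena cava caudalis into EDTA; CSF from cisterna magna avoiding blood; brain taken after cardiac perfusion with 10 mL 0.9% NaCl, homogenized in 1 volume cold phosphate buffer pH 7.4; total brain concentration in ng/g.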

The nature of data set [17]: Drug level in Wistar rat brain at 100 mg/kg, po after 3 hrs. The class given is ADME, organism-based. On the set-up: dose 100 mg/kg, route oral. The note with it: read-out: Drug uptake. In a few lines:
as §5

Data set [18] relates to Rattus norvegicus. As to the kind of experiment: Effect on behavioral activity in Wistar rat assessed as increase in time spent on non-rapid eye movement sleep at 300 mg/kg, po after 12 hrs. The class given is functional. The procedure, abridged:
as §4

Data set [19] has as its system Rattus norvegicus. As to the kind of experiment: Effect on behavioral activity in Wistar rat assessed as increase in time spent on rapid eye movement sleep at 300 mg/kg, po after 12 hrs. The class given is functional. In a few lines: as §4

Active and inactive are the calls of the source. The calls are words filed in the database; no cut-off is given here.

As a reminder, the IC50 is the concentration needed to halve the response being measured. Usually half-life stands for the time in which the quantity being followed falls by half. Higher therefore signals slow decline. In general, AUC refers to concentration integrated over time. By clearance is commonly meant the rate of elimination divided by the concentration. Broadly, the Cmax is the highest concentration seen after dosing. Broadly, the Tmax is the time from dosing to the highest level. By bioavailability is commonly meant the share of a dose that reaches the circulation, judged against a reference dose that is usually intravenous.

For the molecule `CCN(C(=O)CN(c1cc(N(C)C)ccc1Cl)S(=O)(=O)c1ccc(OC)c(OC)c1)c1cccc(C)n1`, the values for the concentration for half-maximal inhibition (IC50) (in [1]; at Orexin receptor type 2) were 17 nM and 5 nM, respectively. In [2], this molecule gave a half-life of 30 min. For the same molecule, the AUC came to 434 ng·h/mL in data set [3] and 2290 ng·h/mL in data set [7]. The molecule further gave a clearance in [4] of 38 mL/min/kg. In addition, the Vd in [5] was 1.7 L/kg. The molecule further returned a maximum concentration (Cmax) in data set [6] of 582 ng/mL. The Tmax in [8] is 30 min. This molecule also registered a bioavailability in data set [9] of 35%. Moreover, the outcome in the data set with Rattus norvegicus [10], with Rattus norvegicus [11] and with Rattus norvegicus [12] was Active. Moreover, the Activity entry in the data set on Rattus norvegicus [13] was “Dose-dependent effect”; in the data set on Rattus norvegicus [14], “Dose-dependent effect”; in the data set with Rattus norvegicus [15] it was “Dose-dependent effect”; with Rattus norvegicus [18], 83%; with Rattus norvegicus [19], 17%. Besides, in the data set on Rattus norvegicus [16], the Drug uptake is recorded as 10 ng/g. In addition, the concentration at 3 h in data set [17] is 66 ng/g.

Values taken from ChEMBL document CHEMBL1143438, “N-Glycine-sulfonamides as potent dual orexin 1/orexin 2 receptor antagonists” (Bioorg Med Chem Lett, 2008).
